Series [1] can be described thus: Inhibition of human 17-beta-HSD10 expressed in HEK293 cells assessed as reduction in oxidation of [14C]-estradiol to [14C]-estrone incubated for 40 hrs by thin layer chromatography. The series is classed as cell-based. In short, it runs like this:
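The same HEK-293[17β-HSD10] cell assay was used: 2.5 x 10^5 cells, 0.5% final DMSO, 1 µM E2/[14C]-E2 (9:1) for 40 h at 37°C, with Et2O extraction, TLC and radioactivity quantification. Inhibitor was tested from 0.01 to 5 µM in triplicate. IC50 was calculated from the inhibition curves.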

The subject of series [2] is HEK293. The experiment in a line: Potency index, ratio of (3R,5S,8R,9S,10S,13S,14S)-3-hydroxy-3-((4-(3-methoxybenzyl)piperazin-1-yl)methyl)-10,13-dimethyltetradecahydro-1H-cyclopenta[a]phenanthren-17(2H)-one IC50 to compound IC50 for inhibition of human 17-beta-HSD10 expressed in HEK-293 cells. Type of series: cell-based.
Series [3] concerns HEK293. The experiment in a line: Inhibition of human 17-beta-HSD10 expressed in HEK293 cells assessed as reduction in oxidation of [14C]-estradiol to [14C]-estrone at 3 uM incubated for 40 hrs by thin layer chromatography. The series is classed as cell-based. The essentials: (§1)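 Stably transfected HEK-293 cells expressing human 17β-HSD10 (G418-selected) were seeded at 2.5 x 10^5 per well for 24 h. Inhibitor was added from a DMSO stock (final DMSO 0.5%) with E2/[14C]-E2 (9:1, final 1 µM) for 40 h at 37°C. Steroids were Et2O-extracted, TLC-separated and quantified by radioactivity. % inhibition was taken from blank-corrected % transformation, run in triplicate.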

Series [4] has as its target T1, 17-beta-hydroxysteroid dehydrogenase type 3 (Homo sapiens, UniProt P37058).
T1 sequence (P37058 whole entry): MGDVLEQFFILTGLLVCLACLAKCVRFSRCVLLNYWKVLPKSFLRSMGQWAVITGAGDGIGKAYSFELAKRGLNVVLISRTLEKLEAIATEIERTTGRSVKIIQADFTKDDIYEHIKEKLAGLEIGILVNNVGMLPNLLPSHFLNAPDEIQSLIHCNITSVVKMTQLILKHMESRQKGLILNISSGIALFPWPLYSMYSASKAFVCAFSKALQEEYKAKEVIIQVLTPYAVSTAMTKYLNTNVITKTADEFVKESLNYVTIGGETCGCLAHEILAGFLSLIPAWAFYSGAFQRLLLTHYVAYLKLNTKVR
The experiment in a line: Inhibition of human 17-beta-HSD3 expressed in LNCaP cells assessed as reduction in […]-3,17-dione to [14C]-testosterone at 3 uM incubated for 1 hr by thin layer chromatography. Type of series: cell-based. In short, it runs like this: (§2)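 LNCaP cells overexpressing 17β-HSD3 were plated at 10^4 per well in medium without hygromycin for 2 days. 15 nM [14C]-4-androstene-3,17-dione plus inhibitor was then added (final DMSO 0.05%) for 1 h at 37°C. Steroids were Et2O-extracted and separated by silica TLC (toluene/acetone 4:1). % inhibition was taken from radioactivity-based % transformation versus a blank control.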

Series [5] is described as follows: Metabolic stability in human liver microsomes assessed as compound remaining at 1 uM incubated for 1 hr in presence of NADPH by HPLC-MS analysis. Conditions: read-out: Stabilty. Type of series: ADME, Microsome. In short, it runs like this:
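Human liver microsomes (40 µg) were incubated with compound for 1 h at 37°C, with or without 10 mM NADPH, in 50 mM Tris with 10 mM MgCl2. The reaction was quenched with MeOH and centrifuged, and supernatants from 2 assays were pooled. Analysis was by HPLC-MS with UV at 190 nm. Remaining % = peak area with NADPH / area without NADPH x 100, from two experiments in duplicate.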
On the technique in general: Liver microsomes are a subcellular fraction often used to study metabolism.

Series [6] deals with T1, 17-beta-hydroxysteroid dehydrogenase type 3. The experiment in a line: Inhibition of human 17-beta-HSD3 expressed in LNCaP cells assessed as reduction in […]-3,17-dione to [14C]-testosterone at 0.3 uM incubated for 1 hr by thin layer chromatography. Type of series: cell-based. In short, it runs like this: as §2
Series [7] deals with HEK293. The experiment in a line: Inhibition of human 17-beta-HSD10 expressed in HEK293 cells assessed as reduction in oxidation of [14C]-estradiol to [14C]-estrone at 0.3 uM incubated for 40 hrs by thin layer chromatography. The series is classed as cell-based. In short, it runs like this:
as §1

21 compounds from ChEMBL document CHEMBL4732072, “Synthesis of 17β-hydroxysteroid dehydrogenase type 10 steroidal inhibitors: Selectivity, metabolic stability and enhanced potency” (Eur J Med Chem, 2021) can be followed below.

pIC50: −log10 of the molar value.

`C[C@]12CC[C@](O)(CN3CCN(C(=O)c4ccc(C(=O)c5ccccc5)cc4)CC3)C[C@@H]1CC[C@@H]1[C@@H]2CC[C@]2(C)C(=O)CC[C@@H]12`: the pIC50 (usually −log10 of the IC50, conventionally taken in molar units) in series [1] is 5.55. For the same compound, the Ratio IC50 in series [2] was found to be 0.79.
For the compound `C#C[C@]1(O)CC[C@H]2[C@@H]3CC[C@H]4C[C@@](O)(CN5CCN(Cc6cccc(OC)c6)CC5)CC[C@]4(C)[C@H]3CC[C@@]21C`, the inhibition (usually the relative decrease from the control value, in per cent) in series [3] was 45.8%; in series [7] it was 22.4%. The inhibition at 3 µM in series [4] amounted to 4%. The remaining at 1 h, 1 µM in series [5] is 45.5%. In series [6], the inhibition at 0.3 µM was 2%.
On the same counts, the results for `COc1cccc(CN2CCN(C[C@@]3(O)CC[C@@]4(C)[C@@H](CC[C@@H]5[C@@H]4CC[C@]4(C)C(=O)C(C)(C)C[C@@H]54)C3)CC2)c1` are 27.9%, 10.8%, 51.9%, 54.5% and 12.4%.
On to `COc1cc(CN2CCN(C[C@@]3(O)CC[C@@]4(C)[C@@H](CC[C@@H]5[C@@H]4CC[C@]4(C)C(=O)CC[C@@H]54)C3)CC2)ccc1C(F)(F)F`, for which the pIC50 in series [1] was 6.85. The Ratio IC50 in series [2] came out at 16.1.
On the same counts, the results for `C#C[C@]1(O)CC[C@H]2[C@@H]3CC[C@H]4C[C@@](O)(CN5CCN(Cc6ccc(C(F)(F)F)c(OC)c6)CC5)CC[C@]4(C)[C@H]3CC[C@@]21C` are 5.90 and 1.8.
Take `COc1cccc(CN2CCN(C[C@@]3(O)CC[C@@]4(C)[C@@H](CC[C@@H]5[C@@H]4CC[C@@]4(C)[C@H]5CCC4(F)F)C3)CC2)c1`: the inhibition in series [3] came to 40.8%; in series [7] it was 5.5%. In series [4], the inhibition at 3 µM is -0.5%. In addition, the remaining at 1 h, 1 µM in series [5] amounted to 34.1%. The inhibition at 0.3 µM in series [6] worked out at 1.1%.
As for `C[C@]12CC[C@](O)(CN3CCN(Cc4cnc5ccccc5c4)CC3)C[C@@H]1CC[C@@H]1[C@@H]2CC[C@]2(C)C(=O)CC[C@@H]12`, in series [1], the pIC50 is 6.01. In addition, the Ratio IC50 in series [2] worked out at 2.33.
The matching figures for `COc1cc(C)ccc1CN1CCN(C[C@@]2(O)CC[C@@]3(C)[C@@H](CC[C@@H]4[C@@H]3CC[C@]3(C)C(=O)CC[C@@H]43)C2)CC1`: 5.52 and 0.75.
Consider `COc1cccc(CN2CCN(C[C@@]3(O)CC[C@@]4(C)[C@@H](CC[C@@H]5[C@@H]4CC[C@]4(C)[C@H](O)CC[C@@H]54)C3)CC2)c1`, for which the inhibition was 36.9% in series [3] and 13.5% in series [7]. Further, the inhibition at 3 µM in series [4] was 3.8%. In addition, the remaining at 1 h, 1 µM in series [5] was 70.6%. Moreover, in series [6], the inhibition at 0.3 µM stood at 5.2%.
For the compound `CC(=O)c1cccc(C(=O)N2CCN(C[C@@]3(O)CC[C@@]4(C)[C@@H](CC[C@@H]5[C@@H]4CC[C@]4(C)C(=O)CC[C@@H]54)C3)CC2)c1`, the pIC50 in series [1] is 5.64. Also, the Ratio IC50 in series [2] is 0.98.
For the compound `CCN(C)S(=O)(=O)N1CCN(C[C@@]2(O)CC[C@@]3(C)[C@@H](CC[C@@H]4[C@@H]3CC[C@]3(C)C(=O)CC[C@@H]43)C2)CC1`, in series [1], the pIC50 is 5.80. For the same compound, in series [2], the Ratio IC50 turned out to be 1.44.
The matching figures for `COc1cc(CN2CCN(C[C@@]3(O)CC[C@@]4(C)[C@@H](CC[C@@H]5[C@@H]4CC[C@]4(C)[C@H](O)CC[C@@H]54)C3)CC2)ccc1C(F)(F)F`: 6.02 and 2.4.
The matching figures for `C[C@]12CC[C@](O)(CN3CCN(C(=O)c4ccc(C#N)cc4)CC3)C[C@@H]1CC[C@@H]1[C@@H]2CC[C@]2(C)C(=O)CC[C@@H]12`: 5.78 and 1.36.
For `COc1cccc(CN2CCN(C[C@@]3(O)CC[C@@]4(C)[C@@H](CC[C@@H]5[C@@H]4CC[C@]4(C)[C@@H](O)CC[C@@H]54)C3)CC2)c1`, the inhibition in series [3] is 42.4%; in series [7] it was 8.5%. Further, the inhibition at 3 µM in series [4] was 48.7%. Further, the remaining at 1 h, 1 µM in series [5] was determined as 67.2%. Besides, in series [6], the inhibition at 0.3 µM amounted to 5%.
The matching figures for `COc1cccc(CN2CCN(C[C@@]3(O)CC[C@@]4(C)[C@@H](CC[C@@H]5[C@@H]4CC[C@@]4(C)[C@H]5CC[C@]4(C)O)C3)CC2)c1`: 41.9%, 20.5%, 20.6%, 21.8% and 2%.
Consider `Cc1cc(C)cc(C(=O)N2CCN(C[C@@]3(O)CC[C@@]4(C)[C@@H](CC[C@@H]5[C@@H]4CC[C@]4(C)C(=O)CC[C@@H]54)C3)CC2)c1`, for which the pIC50 in series [1] is 5.69. Moreover, the Ratio IC50 in series [2] amounted to 1.1.
`COc1cccc(CN2CCN(C[C@@]3(O)CC[C@@]4(C)[C@@H](CC[C@@H]5[C@@H]4CC[C@]4(C)C(=O)CC[C@@H]54)C3)CC2)c1`: the inhibition in series [3] amounted to 70.4%; in series [7], 40.7%. Moreover, the inhibition at 3 µM in series [4] worked out at 84.4%. Moreover, the remaining at 1 h, 1 µM in series [5] came out at 28%. Also, in series [6], the inhibition at 0.3 µM was 30.2%. Further, the pIC50 in series [1] was 5.65.
For the compound `C[C@]12CC[C@](O)(CN3CCN(C(=S)NCc4cccc(C(F)(F)F)c4)CC3)C[C@@H]1CC[C@@H]1[C@@H]2CC[C@]2(C)C(=O)CC[C@@H]12`, the pIC50 in series [1] was 5.85. Further, the Ratio IC50 in series [2] is 1.6.
The matching figures for `CN(C)S(=O)(=O)c1ccc(NC(=S)N2CCN(C[C@@]3(O)CC[C@@]4(C)[C@@H](CC[C@@H]5[C@@H]4CC[C@]4(C)C(=O)CC[C@@H]54)C3)CC2)cc1`: 5.97 and 2.11.
On the same counts, the results for `COc1cc(CN2CCN(C[C@@]3(O)CC[C@@]4(C)[C@@H](CC[C@@H]5[C@@H]4CC[C@]4(C)C(=O)CC[C@@H]54)C3)CC2)ccc1C` are 6.38 and 5.38.
In the case of `C[C@]12CC[C@](O)(CN3CCN(C(=O)c4ccc(-c5ccccc5)cc4)CC3)C[C@@H]1CC[C@@H]1[C@@H]2CC[C@]2(C)C(=O)CC[C@@H]12`, in series [1], the pIC50 is 5.59. Further, the Ratio IC50 in series [2] was found to be 0.87.
